Experimental data taken from ChEMBL document CHEMBL1926642, “Relevance of the C-5 position to schweinfurthin induced cytotoxicity” (2011).

Key:
Format in all cases: functional
[1] = system: SF-539; experiment: Cytotoxicity against human SF539 cells assessed as cell growth at 10 uM after 48 hrs by sulforhodamine B assay relative to control; conditions: SF-539, 48 h, read-out: Activity
Procedure, shortened: (§1)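 Compounds went through the NCI 60 cell-line screen, whose current protocol tests first at a single dose.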

[2] = system: MDA-MB-468; experiment: Cytotoxicity against human MDA-MB-468 cells assessed as cell growth at 10 uM after 48 hrs by sulforhodamine B assay relative to control; conditions: MDA-MB-468, 48 h, read-out: Activity; procedure, shortened: as §1
[3] = system: DU-145; experiment: Cytotoxicity against human DU145 cells assessed as cell growth at 10 uM after 48 hrs by sulforhodamine B assay relative to control; conditions: DU-145, 48 h, read-out: Activity; procedure, shortened: as §1
[4] = system: KM12; experiment: Cytotoxicity against human KM12 cells assessed as cell growth at 10 uM after 48 hrs by sulforhodamine B assay relative to control; conditions: KM12, 48 h, read-out: Activity; procedure, shortened: as §1
[5] = system: NCI-H460; experiment: Cytotoxicity against human NCI-H460 cells assessed as cell growth at 10 uM after 48 hrs by sulforhodamine B assay relative to control; conditions: NCI-H460, 48 h, read-out: Activity; procedure, shortened: as §1
[6] = system: HOP-62; experiment: Cytotoxicity against human HOP62 cells assessed as cell growth at 10 uM after 48 hrs by sulforhodamine B assay relative to control; conditions: HOP-62, 48 h, read-out: Activity; procedure, shortened: as §1
[7] = system: SK-MEL-5; experiment: Cytotoxicity against human SK-MEL-5 cells assessed as cell growth at 10 uM after 48 hrs by sulforhodamine B assay relative to control; conditions: SK-MEL-5, 48 h, read-out: Activity; procedure, shortened: as §1
[8] = system: SW-620; experiment: Cytotoxicity against human SW620 cells assessed as cell growth at 10 uM after 48 hrs by sulforhodamine B assay relative to control; conditions: SW-620, 48 h, read-out: Activity
[9] = Cytotoxicity against human Hs 578T cells assessed as cell growth at 10 uM after 48 hrs by sulforhodamine B assay relative to control; conditions: read-out: Activity; procedure, shortened: as §1
[10] = system: NCI-H226; experiment: Cytotoxicity against human NCI-H226 cells assessed as cell growth at 10 uM after 48 hrs by sulforhodamine B assay relative to control; conditions: NCI-H226, 48 h, read-out: Activity; procedure, shortened: as §1
[11] = system: OVCAR-3; experiment: Cytotoxicity against human OVCAR3 cells assessed as cell growth at 10 uM after 48 hrs by sulforhodamine B assay relative to control; conditions: OVCAR-3, 48 h, read-out: Activity; procedure, shortened: as §1
[12] = system: HOP-92; experiment: Cytotoxicity against human HOP92 cells assessed as cell growth at 10 uM after 48 hrs by sulforhodamine B assay relative to control; conditions: HOP-92, 48 h, read-out: Activity; procedure, shortened: as §1
[13] = system: SNB-75; experiment: Cytotoxicity against human SNB75 cells assessed as cell growth at 10 uM after 48 hrs by sulforhodamine B assay relative to control; conditions: SNB-75, 48 h, read-out: Activity
[14] = system: 786-0; experiment: Cytotoxicity against human 786-0 cells assessed as cell growth at 10 uM after 48 hrs by sulforhodamine B assay relative to control; conditions: 786-0, 48 h, read-out: Activity; procedure, shortened: as §1
[15] = system: LOX IMVI; experiment: Cytotoxicity against human LOXIMVI cells assessed as cell growth at 10 uM after 48 hrs by sulforhodamine B assay relative to control; conditions: read-out: Activity; procedure, shortened: as §1
[16] = system: HL-60(TB); experiment: Cytotoxicity against human HL-60(TB) cells assessed as cell growth at 10 uM after 48 hrs by sulforhodamine B assay relative to control; conditions: HL-60, 48 h, read-out: Activity
Procedure, shortened: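 Tested in the NCI 60 cell-line screen, where the current protocol starts with testing at a single dose.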

[17] = system: MOLT-4; experiment: Cytotoxicity against human MOLT4 cells assessed as cell growth at 10 uM after 48 hrs by sulforhodamine B assay relative to control; conditions: MOLT-4, 48 h, read-out: Activity; procedure, shortened: as §1
[18] = system: CCRF-CEM; experiment: Cytotoxicity against human CCRF-CEM cells assessed as cell growth at 10 uM after 48 hrs by sulforhodamine B assay relative to control; conditions: read-out: Activity; procedure, shortened: as §1
[19] = system: SF-268; experiment: Cytotoxicity against human SF268 cells assessed as cell growth at 10 uM after 48 hrs by sulforhodamine B assay relative to control; conditions: SF-268, 48 h, read-out: Activity; procedure, shortened: as §1
[20] = system: A549; experiment: Ratio of GI50 for human A549 cells to GI50 for human SF295 cells after 48 hrs by sulforhodamine B assay
[21] = system: TK-10; experiment: Cytotoxicity against human TK10 cells assessed as cell growth at 10 uM after 48 hrs by sulforhodamine B assay relative to control; conditions: TK-10, 48 h, read-out: Activity
[22] = system: Malme-3M; experiment: Cytotoxicity against human MALME-3M cells assessed as cell growth at 10 uM after 48 hrs by sulforhodamine B assay relative to control; conditions: read-out: Activity; procedure, shortened: as §1

Q: Which growth at 10 µM [1] does the source give for `COCc1cc(/C=C/c2cc(O)c(C/C=C(\C)CCC=C(C)C)c(OC)c2)cc2c1O[C@]1(C)CC[C@@H](O)C(C)(C)[C@H]1C2` here?
A: Its growth at 10 µM is 89.9%.

Q: And the growth at 10 µM [2]?
A: Its growth at 10 µM is 116%.

Q: What about the growth at 10 µM [3] of the same molecule?
A: Its growth at 10 µM is 105%.

Q: What about the growth at 10 µM [4] of the same molecule?
A: The growth at 10 µM was 123%.

Q: And the growth at 10 µM [5]?
A: Its growth at 10 µM is 105%.

Q: And the growth at 10 µM [6]?
A: Its growth at 10 µM is 127%.

Q: What about the growth at 10 µM [7] of the same molecule?
A: The growth at 10 µM was 108%.

Q: What about the growth at 10 µM [8] of the same molecule?
A: The growth at 10 µM was 129%.

Q: And the growth at 10 µM [9]?
A: The growth at 10 µM was 82.8%.

Q: What about the growth at 10 µM [10] of the same molecule?
A: The growth at 10 µM was 120%.

Q: And the growth at 10 µM [11]?
A: Its growth at 10 µM is 94.8%.

Q: And the growth at 10 µM [12]?
A: The growth at 10 µM was 108%.

Q: And the growth at 10 µM [13]?
A: The growth at 10 µM was 84.2%.

Q: What about the growth at 10 µM [14] of the same molecule?
A: Its growth at 10 µM is 69.8%.

Q: And the growth at 10 µM [15]?
A: The growth at 10 µM was 92.7%.

Q: What about the growth at 10 µM [16] of the same molecule?
A: The growth at 10 µM was 78.2%.

Q: What about the growth at 10 µM [17] of the same molecule?
A: The growth at 10 µM was 70.4%.

Q: What about the growth at 10 µM [18] of the same molecule?
A: The growth at 10 µM was 81.9%.

Q: And the growth at 10 µM [19]?
A: Its growth at 10 µM is 97.1%.

Q: Which RatioGI50 [20] does the source give for `COc1cc(/C=C/c2cc3c(c(OC)c2)O[C@]2(C)CC[C@@H](O)C(C)(C)[C@H]2C3)cc(O)c1C/C=C(\C)CCC=C(C)C` here?
A: Its RatioGI50 is 13.

Q: Which growth at 10 µM [1] does the source give for `COc1cc(/C=C/c2cc(Br)c3c(c2)C[C@@H]2C(C)(C)[C@H](O)CC[C@@]2(C)O3)cc(O)c1C/C=C(\C)CCC=C(C)C` here?
A: The growth at 10 µM was 91.2%.

Q: And the growth at 10 µM [2]?
A: The growth at 10 µM was 110%.

Q: And the growth at 10 µM [21]?
A: The growth at 10 µM was 113%.

Q: And the growth at 10 µM [3]?
A: Its growth at 10 µM is 91.3%.

Q: What about the growth at 10 µM [22] of the same molecule?
A: The growth at 10 µM was 115%.

Q: What about the growth at 10 µM [4] of the same molecule?
A: Its growth at 10 µM is 97.3%.

Q: What about the growth at 10 µM [5] of the same molecule?
A: Its growth at 10 µM is 108%.

Q: What about the growth at 10 µM [6] of the same molecule?
A: Its growth at 10 µM is 113%.

Q: And the growth at 10 µM [7]?
A: Its growth at 10 µM is 99.3%.

Q: What about the growth at 10 µM [8] of the same molecule?
A: The growth at 10 µM was 119%.

Q: And the growth at 10 µM [9]?
A: The growth at 10 µM was 64.3%.

Q: What about the growth at 10 µM [10] of the same molecule?
A: The growth at 10 µM was 117%.

Q: What about the growth at 10 µM [11] of the same molecule?
A: Its growth at 10 µM is 88.2%.

Q: What about the growth at 10 µM [12] of the same molecule?
A: Its growth at 10 µM is 127%.

Q: What about the growth at 10 µM [13] of the same molecule?
A: The growth at 10 µM was 91.2%.

Q: What about the growth at 10 µM [14] of the same molecule?
A: Its growth at 10 µM is 96%.

Q: What about the growth at 10 µM [15] of the same molecule?
A: The growth at 10 µM was 105%.

Q: What about the growth at 10 µM [16] of the same molecule?
A: The growth at 10 µM was 69.7%.

Q: And the growth at 10 µM [17]?
A: Its growth at 10 µM is 74.1%.

Q: And the growth at 10 µM [18]?
A: Its growth at 10 µM is 85.3%.

Q: What about the growth at 10 µM [19] of the same molecule?
A: Its growth at 10 µM is 88.5%.

Q: With `COc1cc(/C=C/c2cc(O)c3c(c2)C[C@@H]2C(C)(C)[C@H](O)CC[C@@]2(C)O3)cc(O)c1C/C=C(\C)CCC=C(C)C` as the molecule, how does the RatioGI50 [20] read?
A: Its RatioGI50 is greater than 30.
